Hsp70 activator = Hsp70 transcriptional activators, primary screen, cell-based, HeLa, Hsp70 promoter luciferase, luminescence, 10 µM; HeLa Hsp70 promoter luciferase reporter; scaled: vehicle 0, proteasome-inhibitor control 100%; activation, % at 10 µM; 200,000 compounds, 0.04% hits; AID 1203, 2008;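 active = activation above the mean across all tested compounds plus 3 SD, cutoff set per campaign, cut at about 5.5% in these data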;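 also: 100% = MG132 at 30 µM as the positive control and 0% = DMSO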
HSP90 inh = HSP90 inhibitors, primary screen, cell lysate, luminescence; Heat shock protein HSP 90 (rabbit reticulocyte lysate; luciferase refolding); Rabbit reticulocyte lysate, luciferase refolding luminescence, 3 h; inhibition, % at 5.6 µM; 290,000 compounds, 0.91% hits;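 active = inhibition above the screen-wide mean plus 3 SD, computed separately per campaign, cut at about 16% in these data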;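 also: 0% = DMSO wells and 100% = 60 µM geldanamycin wells; inhibitors lower the luminescence because luciferase stays unfolded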
HSF1 inh = HSF1 inhibitors in luciferase reporter cells, primary screen, cell-based, NIH3T3, luminescence; NIH3T3-HGL HSE-luciferase, MG132-induced, luminescence 8 h; stronger effect = lower value; activity change, negative = inhibition, % at 7.5 µM (by protocol); 300,000 compounds, 0.77% hits;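 active = more than half of replicate wells show activity change below -50%, luminescence cut by over half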;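 also: luciferase reports HSF-1 transcriptional activity via heat shock element; 0% = median of DMSO wells and -100% = zero luminescence signal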
HKDC1 inh = HKDC1 hexokinase inhibitors, primary screen, biochemical, fluorescence, uHTS. Q2TB90. recombinant HKDC1, G6PDH/diaphorase resazurin coupled fluorescence. inhibition, % at 20 µM. 340,000 compounds, 0.16% hits. AID 493160, 2011;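 active = inhibition above about 35% when tested at 20 µM, limit read from the data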;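 also: plate controls were DMSO wells with enzyme for no effect and DMSO wells lacking enzyme for full effect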
Target sequence (Q2TB90 whole entry, looked up): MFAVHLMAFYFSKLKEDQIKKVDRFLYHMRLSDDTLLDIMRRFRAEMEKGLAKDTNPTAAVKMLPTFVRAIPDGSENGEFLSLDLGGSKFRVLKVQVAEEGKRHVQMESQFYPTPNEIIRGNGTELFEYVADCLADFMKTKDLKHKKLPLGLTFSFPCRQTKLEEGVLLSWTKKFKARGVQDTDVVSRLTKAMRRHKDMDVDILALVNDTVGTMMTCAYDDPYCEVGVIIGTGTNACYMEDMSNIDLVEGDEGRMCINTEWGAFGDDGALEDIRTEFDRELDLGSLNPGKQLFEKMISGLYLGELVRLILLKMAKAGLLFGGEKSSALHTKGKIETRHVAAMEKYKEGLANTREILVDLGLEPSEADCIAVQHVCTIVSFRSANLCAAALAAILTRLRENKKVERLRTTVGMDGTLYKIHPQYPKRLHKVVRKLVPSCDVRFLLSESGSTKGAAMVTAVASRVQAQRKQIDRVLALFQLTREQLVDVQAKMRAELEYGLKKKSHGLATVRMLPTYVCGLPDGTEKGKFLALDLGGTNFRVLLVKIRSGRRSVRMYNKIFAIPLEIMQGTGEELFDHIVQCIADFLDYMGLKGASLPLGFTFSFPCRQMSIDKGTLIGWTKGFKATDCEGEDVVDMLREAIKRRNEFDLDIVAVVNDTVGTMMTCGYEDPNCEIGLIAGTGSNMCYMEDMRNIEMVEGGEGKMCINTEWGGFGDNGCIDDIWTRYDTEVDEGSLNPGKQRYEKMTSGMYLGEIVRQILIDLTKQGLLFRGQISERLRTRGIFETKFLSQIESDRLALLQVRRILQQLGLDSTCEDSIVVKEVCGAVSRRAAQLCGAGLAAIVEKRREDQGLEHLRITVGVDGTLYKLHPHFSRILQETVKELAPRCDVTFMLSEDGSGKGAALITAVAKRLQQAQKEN
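Incubation: 90 min at room temperature in dark / Material: recombinant HKDC1 (HK5) hexokinase enzyme, produced in-house / Quantity: enzyme 5 µg/mL final / Compound: one dose of 20 µM, 1% DMSO / Reagent: glucose and ATP substrates / Buffer or medium: Tris pH 8.0 buffer with MgCl2, Tween-20, BSA, BME / Technique: resorufin fluorescence at 613 nm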
Tb hexokinase = Trypanosoma brucei hexokinase 1 inhibitors, primary screen, biochemical, G6PDH-coupled NADH absorbance, MLSCN library; hexokinase 1 [Trypanosoma brucei]; recombinant TbHK1, G6PDH-coupled NADH A340; inhibition, % at 10 µM; 220,000 compounds, 0.11% hits; AID 1430, 2008;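 active = inhibition of 50% or more in the single-dose primary screen; inactive = inhibition below 50%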
HSF-1 act = HSF-1 activators, primary screen, NIH3T3-HGL cells, MG132 stress, luminescence, single point; NIH3T3-HGL HSF-1 luciferase reporter, 8 h; 100% = twice DMSO control signal; activation, % at 9 µM; 300,000 compounds, 1.7% hits; AID 504408, 2011;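 active = mean replicate activation of at least 50% with a set share of replicates each reaching 50%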;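 also: 0% = median of the neutral control wells and 100% = twice that signal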
The depositor's hits bear a star; . = not tested or not shown. In the library only some 3.1% were active in any assay of this set; here they are far more common.

SMILES | Hsp70 activator | HSP90 inh | HSF1 inh | HKDC1 inh | Tb hexokinase | HSF-1 act
COc1ccc(NC(=O)c2csc(Cc3ccc(Cl)cc3)n2)cc1 | -0.3 | -4.0 | 21.9 | -1.6 | 5.2 | 37.3
O=C1C=C(c2ccccc2)CO1 | . | . | . | -5.9 | . | .
O=C(CSc1nnc(-c2cnccn2)n1Cc1ccco1)Nc1ccc(Br)cc1 | -0.2 | -3.3 | 31.1 | -3.5 | -4.6 | 55.1*
O=C(c1ccc(F)cc1)c1ccc(N2CCCCC2)cc1 | . | 3.6 | 31.1 | 2.3 | . | 63.9*
S=C(NCCSCc1ccc(Cl)c(Cl)c1)Nc1ccccc1 | 0.0 | 4.2 | 58.7 | 2.1 | 20.2 | 100.8*
CC(C)=CC(=O)Nc1nnc(-c2ccccc2C)s1 | -0.3 | 1.7 | 10.0 | -9.3 | 7.8 | 17.9
CC1(C)NC(=O)N(CCCOc2ccccc2Br)C1=O | 0.2 | -3.0 | 5.5 | -1.8 | -0.6 | 52.1*
COCc1cc(=O)[nH]c(Nc2nc3ccccc3o2)n1 | -0.1 | 2.8 | 52.2 | 7.2 | -4.5 | 83.8*
O=c1oc(Cc2ccccc2)nc2ccccc12 | . | -2.7 | 4.7 | -0.3 | . | 15.0
CCOc1cc([N+](=O)[O-])cc(/C=C2/NC(=O)N(Cc3ccccc3F)C2=O)c1O | -0.1 | -0.6 | 99.4 | 8.7 | -7.6 | 134.6*
N/C(=N\OC(=O)c1ccc2c(c1)OCO2)c1cccc([N+](=O)[O-])c1 | 0.3 | -5.4 | 50.4 | -2.6 | 4.5 | 58.6*
CCCCCCCSc1ncnc2[nH]ncc12 | . | . | . | -1.4 | . | .
CCOC(=O)c1ccc(N=c2sc(C(=O)OC)cc(=O)n2Cc2ccco2)cc1 | 1.0 | 7.5 | 89.0 | 5.0 | -5.8 | 107.0*
O=C(O)c1cc2cc(Cl)ccc2[nH]1 | . | . | . | -3.4 | . | .
O=C(NCc1cccc(Cl)c1)c1ccc2nc[nH]c2c1 | -0.2 | 0.2 | 1.7 | 3.7 | 4.0 | 14.2
COc1ccccc1CN1CCCC(CN(CCN(C)C)C(=O)C2CCCC2)C1 (centres undefined) | . | -0.5 | -61.7* | -6.3 | . | -70.8
COc1ccccc1CN1CCN(Cc2nc(-c3cccs3)no2)CC1 | 0.2 | -3.9 | 6.5 | 13.5 | -5.1 | 21.0
CCOC(=O)c1c(C)oc2c1c1c(c3ccccc32)OCN(CCCC(=O)O)C1 | . | 0.2 | 31.4 | 21.2 | -11.6 | 56.7*
O=c1[nH]cc(S(=O)(=O)c2ccccc2)[nH]1 | -0.3 | 1.8 | -51.5* | -3.5 | -4.6 | -59.8
COc1cccc(N(CC(=O)N2CCN(C)CC2)S(=O)(=O)c2ccc(C)cc2)c1 | 0.0 | -2.9 | -85.1* | -5.0 | 0.8 | -88.1
C=CCNC(=S)N/N=C/c1ccc(-c2ccc(Br)cc2)o1 | 0.1 | 1.3 | 41.0 | -4.6 | 10.7 | 77.7*
CC1CC1C(=O)OCC(=O)Nc1ccc(S(=O)(=O)N2CCOCC2)cc1 (centres undefined) | . | . | . | -2.9 | . | .
Cc1cc(N=NC(=O)c2ccccc2O)c2ccccc2c1O | 0.3 | -0.7 | 23.6 | -2.1 | -8.5 | 77.4*
Cc1nc(NC(=O)/C=C/c2ccc(Cl)cc2Cl)sc1C(=O)N(C)C | -0.4 | -1.4 | -75.8* | -10.7 | -10.7 | -81.4
Cc1cc(=O)[nH]c(N/N=C/c2c(C)nn(-c3ccccc3)c2C)n1 | -0.1 | -0.1 | 0.7 | 4.0 | -8.3 | 12.9
SMILES | Hsp70 activator | HSP90 inh | HSF1 inh | HKDC1 inh | Tb hexokinase | HSF-1 act
CCOc1cc(C2NN=C(c3ccccc3)S2)ccc1OCc1ccc(F)cc1 (centres undefined) | 0.0 | -1.1 | 29.5 | -2.1 | -20.6 | 56.4*
Cc1cc(C)c2nc(-c3ccncc3)cc(C(=O)N3CCN(Cc4ccccc4Cl)CC3)c2c1 | . | 4.2 | 2.4 | -0.3 | . | -0.4
Cc1ccc(SCCOCCN2CCOCC2)cc1 | . | -2.0 | -3.7 | 2.3 | . | -2.9
CSc1cccc(NC(=O)c2ccc(NC3=NC4CS(=O)(=O)CC4S3)cc2)c1 (centres undefined) | . | -2.4 | -2.0 | -1.7 | . | -5.4
COc1cc(C(=O)Oc2cccc(C=O)c2)cc(OC)c1OC | 0.0 | -0.6 | -10.8 | 12.7 | 5.9 | -11.8
O=S(=O)(C/C(=C/CO)S(=O)(=O)c1ccccc1)c1ccccc1 | 14.7* | 8.6 | -77.0* | -4.1 | 0.4 | -79.4
Cc1ccc(-c2ccc(=O)[nH]n2)cc1 | 0.0 | 0.2 | 24.3 | 0.2 | -9.8 | 55.3*
CC(CC(=O)NNC(=O)c1ccncc1)c1ccccc1 (centres undefined) | . | . | -2.0 | 0.7 | . | -4.4
CCC(NC(=S)NC1CCCCC1)c1ccccc1 (centres undefined) | . | -1.4 | -86.8* | . | . | -89.6
COc1ccc(CNS(=O)(=O)c2cc(CN3C(=O)c4cccnc4C3=O)ccc2OC)cc1 | . | -1.5 | 17.4 | -7.7 | . | 60.5*
COc1cccc2c1C(=O)c1c(O)c3c(c(O)c1C2=O)C[C@@](O)(C(=O)CO)C[C@@H]3O[C@H]1C[C@H](N)[C@@H](O)[C@H](C)O1 | . | . | -74.6* | 21.3 | . | -72.5
COc1ccc(N2CCN(C3CCCN(S(=O)(=O)c4ccc(C)cc4C)C3)CC2)cc1 (centres undefined) | . | 3.3 | -0.4 | 6.7 | . | 2.4
COc1ccc(Cn2c(CCC(=O)Nc3ccc(C)cc3)nc3cccnc32)cc1 | -0.1 | -1.4 | 29.2 | 2.9 | -7.4 | 54.3*
Cc1ccc2c(c1)c1c(n2CC(O)CN2CCC(C)CC2)CCCC1 (centres undefined) | . | 1.6 | 7.3 | 3.9 | 20.7 | 30.2
O=C(Nc1ccc(-c2nc3cccnc3s2)cc1)C1CCCO1 (centres undefined) | -0.5 | 60.4* | -59.2* | 4.5 | -35.9 | -66.4
O=C(O)CC1=C(Nc2ccccc2)C(=O)N(c2ccccc2)C1c1ccc(Br)cc1 (centres undefined) | -0.1 | -6.8 | 38.4 | 2.2 | -6.7 | 56.8*
CCOC(=O)C1=C(COC(=O)c2ccc(Br)c(S(=O)(=O)N3CCOCC3)c2)NC(=O)NC1C (centres undefined) | . | . | . | 0.6 | . | .
O=C(O)CCCNC(=O)CCCNC(=O)C(c1ccccc1)c1ccccc1 | -0.1 | 10.4 | -63.7* | -2.1 | -3.9 | -72.7
COc1cc(C(=O)NC2CCN(CC(=O)Nc3cccc(C)c3C)CC2)cc(OC)c1OC | . | 2.5 | -2.8 | -3.9 | . | -21.5
CCCCCCCN(c1ccccc1)[C@@H]1C[C@H]2CCCC(=O)N3CC[C@@H](C1)[C@@H]23 | . | . | . | 2.4 | . | .
c1ccc(CCSc2nccn2-c2ccccc2)cc1 | 0.1 | 0.0 | 36.3 | 6.2 | 6.4 | 57.7*

Screening results deposited in PubChem BioAssay by several laboratories.
